Laboratory results reported in ChEMBL document CHEMBL1124006, “Synthesis and cognition activating properties of some mono- and bicyclic lactam derivatives” (1988).
“And” between values parts separate entries of the source, which are not always exact repeats. Identical values can stand only once.

Key:
[1] = system: Mus musculus; test: Exploratory activity in hole board at the dose of 500 mg/kg lactum derivatives on mice; assay type: functional
Summary of the method: (§1)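 Swiss inbred mice (male and female, 22 ± 2 g), 10 per dose (5 of each sex), given ip in 1% Tween 80; controls got vehicle only. Boissier–Simon hole board with infrared detection: total holes explored per animal in 5 min, mean ± SD. t test vs vehicle.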

[2] = system: Mus musculus; test: Motor coordination in rotarod test performed (total number of falls in 3 min) at the dose of 500 mg/kg lactam derivatives on mice; assay type: functional
Summary of the method: (§2)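 Rota-rod motor coordination in Swiss mice (10 per dose, sexes mixed, 22 ± 2 g), dosed ip in 1% Tween 80 against vehicle controls. Falls counted per animal, mean ± SD; t test vs vehicle. The table footer gives 3 min and the method gives a 100 s observation period.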

[3] = system: Mus musculus; test: Maximal Electroshock seizure (% of animals without seizures) at the dose of 1000 mg/kg lactam derivatives on mice; assay type: functional
Summary of the method: (§3)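 Swiss mice of both sexes, 10 per dose, ip in 1% Tween 80. Maximal electroshock set to kill 50% of controls (60 mA, 0.4 s, 0.6 ms pulse width). Mice without seizures counted as protected; percent protected.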

[4] = system: Mus musculus; test: Traction test (times in seconds on the horizontal wire with forelegs) performed at the dose of 500 mg/kg lactam derivatives on mice; assay type: functional
Summary of the method: (§4)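 Boissier–Simon traction test in Swiss mice (5 male plus 5 female per dose, 22 ± 2 g), dosed ip in 1% Tween 80, with vehicle controls. Read-out: time in seconds each mouse stays hanging by its forelegs on a horizontal wire, mean ± SD; t test vs vehicle.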

[5] = system: Mus musculus; test: Exploratory activity in hole board at the dose of 1000 mg/kg lactam derivatives on mice; assay type: functional
Summary of the method: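 Swiss mice of both sexes, 22 ± 2 g, 10 per dose, ip in 1% Tween 80. Hole board (Boissier and Simon); holes explored in 5 min counted by infrared device; mean ± SD.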

[6] = system: Mus musculus; test: Traction test (times in seconds on the horizontal wire with forelegs) performed at the dose of 1000 mg/kg lactam derivatives on mice; assay type: functional; summary of the method: as §4
[7] = system: Mus musculus; test: Motor coordination in rotarod test performed (total number of falls in 3 min) at the dose of 1000 mg/kg lactam derivatives on mice; assay type: functional; summary of the method: as §2
[8] = system: Mus musculus; test: Spontaneous motor activity in open field at the dose of 1000 mg/kg on mice; assay type: functional
Summary of the method: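 Swiss mice, male and female, 22 ± 2 g, 10 per dose (5 each sex). Dosed ip in 1% Tween 80, doses up to 1000 mg/kg. Open field 15 min after injection; total movements in 5 min; mean ± SD, t test.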

[9] = system: Mus musculus; test: Spontaneous motor activity in open field at the dose of 500 mg/kg on mice; assay type: functional
Summary of the method: (§5)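 Open-field activity in male and female Swiss mice (22 ± 2 g, 10 per dose), compound given ip in 1% Tween 80 with vehicle-only controls. Tested 15 min after injection: total movements per animal in 5 min, mean ± SD; t test vs vehicle.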

[10] = system: Mus musculus; test: Maximal Electroshock seizure (% of animals without seizures) at the dose of 500 mg/kg lactam derivatives on mice; assay type: functional
Summary of the method: (§6)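 Swiss mice (5 male, 5 female per dose, 22 ± 2 g) dosed ip in 1% Tween 80, with vehicle controls. Maximal electroshock set to kill 50% of controls: 60 mA, 0.4 s shock, 0.6 ms pulse width. Read-out: percent of animals without seizures.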

[11] = system: Rattus norvegicus; test: Effect of lactam derivative on retention in one-trial passive avoidance test in rats tested at equimolar doses to 100 mg/kg ip of piracetam; assay type: functional, organism-based; design: dose 100 mg/kg; details: at 100 mg/kg
Summary of the method: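 Male Sprague-Dawley rats, 250-300 g, 8 per group, dosed ip twice for 2 days, equimolar to 100 mg/kg piracetam. Trained to avoid dark compartment, 720 μA footshock for 15 s; retested 24 h later with grid off. Rats avoiding dark side 0.2-3 min counted as remembering; percent retention.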

[12] = system: Rattus norvegicus; test: Retention time was measured at equimolar doses to 100 mg/kg ip of piracetam; assay type: functional, organism-based; design: dose 100 mg/kg
Summary of the method: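 Male Sprague-Dawley rats, 8 per group, ip twice for 2 days, equimolar to 100 mg/kg piracetam. Footshock 720 μA, 15 s; retest 24 h later. For remembering rats, retention time T = T' − T0, light-compartment time at retest minus time at acquisition; mean ± SD, t test.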

[13] = system: Mus musculus; test: Maximal Electroshock seizure (% of animals without seizures) at the dose of 500 mg/kg on mice; assay type: functional; summary of the method: as §6
[14] = system: Mus musculus; test: Motor coordination in rotarod test performed (total number of falls in 3 min) at the dose of 1000 mg/kg on mice (statistical significance test); assay type: functional; summary of the method: as §2
[15] = system: Mus musculus; test: Maximal Electroshock seizure (% of animals without seizures) at the dose of 1000 mg/kg on mice; assay type: functional; summary of the method: as §3
[16] = system: Mus musculus; test: Motor coordination in rotarod test performed (total number of falls in 3 min) at the dose of 500 mg/kg on mice; assay type: functional; summary of the method: as §2
[17] = system: Mus musculus; test: Traction test (times in seconds on the horizontal wire with forelegs) performed at the dose of 500 mg/kg on mice (statistical significance test); assay type: functional; summary of the method: as §4
[18] = system: Mus musculus; test: Exploratory activity in hole board at the dose of 1000 mg/kg on mice (statistical significance test); assay type: functional; summary of the method: as §1
[19] = system: Mus musculus; test: Spontaneous motor activity in open field at the dose of 1000 mg/kg on mice (statistical significance test); assay type: functional; summary of the method: as §5
[20] = system: Mus musculus; test: Traction test (times in seconds on the horizontal wire with forelegs) performed at the dose of 1000 mg/kg on mice (statistical significance test); assay type: functional; summary of the method: as §4
[21] = system: Rattus norvegicus; test: Effect of tested at dose of 100 mg/kg in the water- maze test after 30 minutes (day 4); assay type: functional
[22] = system: Mus musculus; test: Traction test (times in seconds on the horizontal wire with forelegs) performed at the dose of 1000 mg/kg on mice; assay type: functional
Summary of the method: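 Swiss mice of both sexes, 10 per dose, ip in 1% Tween 80. Boissier and Simon traction test; time spent hanging by forelegs on a horizontal wire, in seconds; mean ± SD.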

[23] = system: Rattus norvegicus; test: Effect of tested at dose of 100 mg/kg in the water- maze test (day 1); assay type: functional
Summary of the method: (§7)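 Male Sprague-Dawley rats, 250-300 g, 10 per group; day 1 selects rats unable to leave the water maze within 5 min. Drug dosed ip twice daily on days 2-4, equimolar to 100 mg/kg piracetam. On day 5, two doses 30 min apart, then transtemporal ECS (60 mA/0.2 s). Mazes run 15, 60, 240 min after shock. Errors (reversals plus wrong entrances) and exit time recorded; mean ± SD, t test.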

[24] = system: Rattus norvegicus; test: Effect of tested at dose of 100 mg/kg in the water- maze test after 60 minutes (day 4); assay type: functional; summary of the method: as §7
[25] = system: Rattus norvegicus; test: Effect of tested at dose ofv 100 mg/kg in the water- maze test (day 2); assay type: functional; summary of the method: as §7
[26] = system: Mus musculus; test: Motor coordination in rotarod test performed (total number of falls in 3 min) at the dose of 1000 mg/kg on mice; assay type: functional
[27] = system: Rattus norvegicus; test: Effect of lactam derivatives tested at dose of 100 mg/kg in the water- maze test (day 2); assay type: functional; summary of the method: as §7
[28] = system: Rattus norvegicus; test: Effect of lactam derivatives tested at dose of 100 mg/kg in the water- maze test (day 1); assay type: functional; summary of the method: as §7
[29] = system: Rattus norvegicus; test: Effect of tested at dose of 100 mg/kg in the water- maze test (day 3); assay type: functional; summary of the method: as §7
[30] = system: Rattus norvegicus; test: Effect of tested at dose of 100 mg/kg in the water- maze test after 15 minutes (day 4); assay type: functional; summary of the method: as §7
[31] = system: Rattus norvegicus; test: Effect of tested at dose of 100 mg/kg in the water- maze test (day 2); assay type: functional; summary of the method: as §7

CCOC(=O)C1CNC(=O)CC1C(=O)OCC (stereo in doubt; 4) [listing 1 of 2 here]
Activity [1]: 20.4 | Activity [2]: 1 | Activity [3]: 0% | Activity [4]: 75.8 | Activity [5]: 20 | Activity [6]: 112.8 | Activity [7]: 3.3 | Activity [8]: 2522 | Activity [9]: 3410.5 | Activity [10]: 0%

CCOC(=O)C1CNC(=O)CC1C(=O)OCC (stereo in doubt; 4) [listing 2 of 2 here]
Retention [11]: 100% | Retention time [12]: 44.2 s

CCOC(=O)C1CNC(=O)CC1C(=O)OCC (stereo in doubt; 5) [listing 1 of 2 here]
Activity [13]: 0% | Activity [14]: 16.4 | Activity [15]: 40% | Activity [16]: 0.8 | Activity [17]: 65.1 | Activity [18]: 8.9% | Activity [19]: 782 | Activity [20]: <7 | Activity [9]: 3025.2

CCOC(=O)C1CNC(=O)CC1C(=O)OCC (stereo in doubt; 5) [listing 2 of 2 here]
Retention [11]: 100% | Retention time [12]: 47.2 s

NC(=O)CN1CCCC1=O [PIRACETAM]
Activity [15]: 0% | No. of errors [21]: 2.1 | Speed of performance [21]: 235.7 | Activity [22]: 79.9 | Activity [5]: 19.6 | No. of errors [23]: 7.6 and 9.1 | No. of errors [24]: 3.6 | Speed of performance [24]: 197.6 | Speed of performance [25]: 282.7 | Retention [11]: 100% | Retention time [12]: 43.2 s | Activity [26]: 1.7 | No. of errors [27]: 7.2 and 8.1 | Speed of performance [28]: 272.2 and 265 | No. of errors [29]: 3.5 and 5 | Speed of performance [29]: 249 and 250.1 | No. of errors [30]: 3.2 | Speed of performance [30]: 251 | Activity [8]: 3764.3 | Speed of performance [31]: 291.5
